The source of these data is ChEMBL document CHEMBL3414528, “Novel naftopidil-related derivatives and their biological effects as alpha1-adrenoceptors antagonists and antiproliferative agents” (Eur J Med Chem, 2015).

As usually defined, the IC50 is the concentration needed to halve the response being measured. A high value points to lower potency.

Experiment [1] addresses T1, Alpha-1A adrenergic receptor (Rattus norvegicus, UniProt P43140).
T1 sequence (P43140 whole entry): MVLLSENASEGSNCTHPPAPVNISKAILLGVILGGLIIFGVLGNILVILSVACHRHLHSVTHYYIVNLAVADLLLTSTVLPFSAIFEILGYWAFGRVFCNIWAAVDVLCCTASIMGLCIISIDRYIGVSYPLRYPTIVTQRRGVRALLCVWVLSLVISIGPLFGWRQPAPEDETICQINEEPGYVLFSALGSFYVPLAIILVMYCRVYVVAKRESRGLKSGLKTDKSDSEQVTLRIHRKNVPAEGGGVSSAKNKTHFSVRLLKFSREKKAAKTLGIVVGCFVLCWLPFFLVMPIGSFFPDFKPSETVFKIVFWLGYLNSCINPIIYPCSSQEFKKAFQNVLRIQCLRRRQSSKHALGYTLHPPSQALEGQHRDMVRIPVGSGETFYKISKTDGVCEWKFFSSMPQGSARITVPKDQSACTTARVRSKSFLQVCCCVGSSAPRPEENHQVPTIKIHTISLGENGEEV
Nature of the experiment: Antagonist activity at Sprague-Dawley rat prostatic vas deferens adrenergic alpha-1A receptor after 20 mins. The settings on record: read-out: pA2 (converted). The method in brief: (§1)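 Isolated rat tissues (prostatic vas deferens, spleen, thoracic aorta) contracted with cumulative norepinephrine; concentration-response curves recorded in presence of increasing antagonist concentrations, antagonism read as rightward curve shift. Mean ± SEM of five to eight separate experiments.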

Experiment [2] is filed under the species Rattus norvegicus. Nature of the experiment: Selectivity ratio for Sprague-Dawley rat thoracic aorta adrenergic alpha-1D receptor to Sprague-Dawley rat spleen adrenergic alpha-1B receptor. It is filed as tissue-based.
For experiment [3], the species on record is Rattus norvegicus. Nature of the experiment: Selectivity ratio for Sprague-Dawley rat thoracic aorta adrenergic alpha-1D receptor to Sprague-Dawley rat prostatic vas deferens adrenergic alpha-1A receptor.
The target of experiment [4] is T2, Alpha-1B adrenergic receptor (Rattus norvegicus, UniProt P15823).
T2 sequence (P15823 whole entry): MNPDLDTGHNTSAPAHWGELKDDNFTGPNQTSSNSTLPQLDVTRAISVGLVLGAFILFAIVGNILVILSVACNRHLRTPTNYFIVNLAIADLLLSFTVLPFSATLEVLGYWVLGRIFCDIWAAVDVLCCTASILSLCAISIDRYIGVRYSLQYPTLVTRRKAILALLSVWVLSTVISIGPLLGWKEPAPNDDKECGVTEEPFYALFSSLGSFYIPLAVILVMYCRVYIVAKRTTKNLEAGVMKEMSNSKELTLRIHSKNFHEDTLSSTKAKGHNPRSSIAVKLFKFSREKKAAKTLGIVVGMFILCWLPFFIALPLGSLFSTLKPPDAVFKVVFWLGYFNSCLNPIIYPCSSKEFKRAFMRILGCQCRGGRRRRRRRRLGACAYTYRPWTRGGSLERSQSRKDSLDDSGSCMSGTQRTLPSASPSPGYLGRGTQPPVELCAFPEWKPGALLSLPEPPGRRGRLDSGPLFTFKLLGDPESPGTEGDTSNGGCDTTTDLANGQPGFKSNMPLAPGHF
Description: Antagonist activity at Sprague-Dawley rat spleen adrenergic alpha-1B receptor after 20 mins. The following applies: read-out: pA2 (converted). The method, boiled down: as §1

Experiment [5] addresses T3, Alpha-1D adrenergic receptor (Rattus norvegicus, UniProt P23944).
T3 sequence (P23944 whole entry): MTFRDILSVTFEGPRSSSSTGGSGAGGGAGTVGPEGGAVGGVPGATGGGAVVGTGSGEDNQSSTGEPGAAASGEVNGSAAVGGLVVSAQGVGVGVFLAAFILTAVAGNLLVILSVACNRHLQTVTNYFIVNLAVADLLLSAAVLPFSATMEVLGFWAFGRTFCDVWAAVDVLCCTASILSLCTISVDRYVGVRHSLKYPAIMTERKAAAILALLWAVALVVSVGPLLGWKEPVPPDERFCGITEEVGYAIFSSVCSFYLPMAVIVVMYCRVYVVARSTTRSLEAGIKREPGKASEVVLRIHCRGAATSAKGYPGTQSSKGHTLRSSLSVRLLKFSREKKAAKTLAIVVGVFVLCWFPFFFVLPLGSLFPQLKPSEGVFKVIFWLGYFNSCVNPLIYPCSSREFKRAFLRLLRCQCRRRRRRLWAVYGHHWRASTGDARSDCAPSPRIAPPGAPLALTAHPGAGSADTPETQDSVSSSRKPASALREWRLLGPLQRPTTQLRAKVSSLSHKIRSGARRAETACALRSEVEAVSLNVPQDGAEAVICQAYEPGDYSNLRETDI
Nature of the experiment: Antagonist activity at Sprague-Dawley rat thoracic aorta adrenergic alpha-1D receptor after 20 mins. The settings on record: read-out: pA2 (converted). The method, boiled down:
as §1

The species named for experiment [6] is Rattus norvegicus. Description: Selectivity ratio for Sprague-Dawley rat prostatic vas deferens adrenergic alpha-1A receptor to Sprague-Dawley rat spleen adrenergic alpha-1B receptor.
Experiment [7] has as its system DU-145. Description: Cytotoxicity against human DU145 cells after 48 hrs by WST-8 assay. In kind it is functional, cell-based. The following applies: DU-145, 48 h. (Tetrazolium dyes change colour on reduction, which living cells bring about.)
The nature of experiment [8]: Cytotoxicity against human PC3 cells after 48 hrs by WST-8 assay. In kind it is functional, cell-based. The following applies: PC-3, 48 h.
The test system of the next experiment is LNCaP. Nature of the experiment: Cytotoxicity against human LNCAP cells after 48 hrs by WST-8 assay. It is filed as functional, cell-based.
Experiment [9] deals with DU-145. Nature of the experiment: Cytotoxicity against human DU145 cells. It is filed as functional, cell-based.
Experiment [10] is described as follows: Cytotoxicity against human PC3 cells. It is filed as functional, cell-based. The settings on record: PC-3.

As to `COc1ccccc1N1CCN(CCCNC(=O)CCc2c[nH]c3ccccc23)CC1`, the Kb in experiment [1] was 195 nM; in experiment [4], 219 nM; in [5], 34.7 nM. Further, the Ratio in the experiment listed under Rattus norvegicus [2] was determined as 6.3; in the experiment listed under Rattus norvegicus [3], 5.6; in the experiment filed under Rattus norvegicus [6] it was 1.1.
Turning to `COc1ccccc1N1CCN(CCCNC(=O)c2cn(C)c3ccccc23)CC1`, the Kb is 52.5 nM in experiment [1], 166 nM in [4] and 5.5 nM in experiment [5]. In addition, the Ratio in the experiment filed under Rattus norvegicus [2] was determined as 30.2; in the experiment filed under Rattus norvegicus [3], 9.6; in the experiment filed under Rattus norvegicus [6], 3.2.
As for `COc1ccccc1N1CCN(CCCNC(=O)c2cc3cc(O)ccc3[nH]2)CC1`, the Kb in [1] is 55 nM; in [4], 155 nM; in experiment [5], 26.9 nM. Also, the Ratio in the experiment listed under Rattus norvegicus [2] is 5.6; in the experiment filed under Rattus norvegicus [3] it was 2; in the experiment filed under Rattus norvegicus [6], 2.8.
For the molecule `COc1ccccc1N1CCN(CCCNC(=O)CCCc2c[nH]c3ccccc23)CC1`, the results for the Kb in [1], in experiment [4] and in [5] were 12.6 nM, 95.5 nM and 5.13 nM, respectively. For the same molecule, the results for the Ratio in the experiment listed under Rattus norvegicus [2], in the experiment listed under Rattus norvegicus [3] and in the experiment listed under Rattus norvegicus [6] were 18.6, 2.5 and 7.6, respectively. Besides, the results for the IC50 (in the experiment with DU-145 [7]; in experiment [8]; with LNCaP) were > 100000 nM, > 100000 nM and 52300 nM, respectively.
As to `COc1cc2nc(N3CCN(C(=O)C4CCCO4)CC3)nc(N)c2cc1OC` (stereo not drawn) [TERAZOSIN], the values for the Kb in experiment [4] and in experiment [5] were 2.57 nM and 1.48 nM, respectively.
Take `COc1ccccc1N1CCN(CCCNC(=O)c2ccc3[nH]ccc3c2)CC1`: the Kb in experiment [1] was 26.3 nM; in [4] it was 123 nM; in experiment [5] it was 11.7 nM. Moreover, the values for the Ratio in the experiment filed under Rattus norvegicus [2], in the experiment listed under Rattus norvegicus [3] and in the experiment listed under Rattus norvegicus [6] were 10.5, 2.2 and 4.7, respectively.
Regarding `COc1ccccc1N1CCN(CCCNC(=O)c2cc3cc(Cl)ccc3[nH]2)CC1`, the Kb in experiment [1] was 47.9 nM; in experiment [4] it was 257 nM; in experiment [5], 19.5 nM. Further, the Ratio turned out to be 13.2 in the experiment listed under Rattus norvegicus [2], 2.5 in the experiment filed under Rattus norvegicus [3] and 5.4 in the experiment filed under Rattus norvegicus [6]. For the same molecule, the concentration for half-maximal inhibition (IC50) is 47000 nM with DU-145 [7], 36900 nM in experiment [8] and 28400 nM with LNCaP.
With `COc1ccccc1N1CCN(CCCNC(=O)Cc2c[nH]c3ccccc23)CC1`, the Kb in experiment [1] is 7.94 nM; in experiment [4] it was 513 nM; in experiment [5], 5.25 nM. Besides, the Ratio is 97.7 in the experiment listed under Rattus norvegicus [2], 1.5 in the experiment listed under Rattus norvegicus [3] and 64.6 in the experiment listed under Rattus norvegicus [6].
Take `COc1ccccc1N1CCN(CCCNC(=O)c2cc3cccc([N+](=O)[O-])c3[nH]2)CC1`: the figures for the Kb in experiment [1], in [4] and in experiment [5] were 58.9 nM, 646 nM and 28.2 nM, respectively. The Ratio in the experiment filed under Rattus norvegicus [2] was 22.9; in the experiment listed under Rattus norvegicus [3] it was 2.1; in the experiment listed under Rattus norvegicus [6], 11.
For `COc1ccc2[nH]c(C(=O)NCCCN3CCN(c4ccccc4OC)CC3)cc2c1`, the Kb in experiment [1] was 77.6 nM; in experiment [4] it was 1450 nM; in experiment [5], 58.9 nM. Besides, the Ratio in the experiment filed under Rattus norvegicus [2] came out at 24.5; in the experiment listed under Rattus norvegicus [3], 1.3; in the experiment filed under Rattus norvegicus [6], 18.6.
For the molecule `COc1ccccc1N1CCN(CC(O)COc2cccc3ccccc23)CC1` (stereo not drawn) [NAFTOPIDIL], the IC50 in the experiment with DU-145 [9] is 22200 nM; with DU-145 [7], > 50000 nM; in [8] it was > 50000 nM; in [10], 33200 nM; with LNCaP, > 50000 nM. The Kb in [1] is 33.1 nM; in experiment [4], 178 nM; in experiment [5] it was 11.7 nM. Moreover, the Ratio was found to be 15.1 in the experiment filed under Rattus norvegicus [2], 2.8 in the experiment listed under Rattus norvegicus [3] and 5.4 in the experiment listed under Rattus norvegicus [6].
`COc1ccccc1N1CCN(CCCNC(=O)c2cc3ccc(Br)cc3[nH]2)CC1`: the Kb in experiment [1] is 69.2 nM; in experiment [4], 209 nM; in [5], 15.1 nM. The figures for the Ratio in the experiment listed under Rattus norvegicus [2], in the experiment filed under Rattus norvegicus [3] and in the experiment listed under Rattus norvegicus [6] were 13.8, 4.6 and 3, respectively. For the same molecule, the IC50 in the experiment on DU-145 [7] worked out at 39300 nM; in experiment [8] it was 31200 nM; in the experiment with LNCaP, 26700 nM.
Take `COc1cc2nc(N3CCN(C(=O)C4COc5ccccc5O4)CC3)nc(N)c2cc1OC` (stereo not drawn) [DOXAZOSIN]: the IC50 in experiment [8] was > 50000 nM.
